{"source": "paper PMC5222895", "about": "(Drugs & Aging, 2016)", "type_in_all_cases": "in vivo, human", "key": {"[1]": {"system": "subjects with type 1 diabetes mellitus", "assay": "Safety assessments", "method_in_brief": "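Monitored from dosing to follow-up 7–21 days after second dose: adverse events, injection-site local tolerability, hypoglycaemic episodes, laboratory safety, physical exam, vital signs, ECG. Hypoglycaemia confirmed if severe (ADA, third-party assistance) or plasma glucose <3.1 mmol/L. Summarised descriptively for subjects receiving at least one dose.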"}, "[2]": {"system": "subjects with type 1 diabetes mellitus", "assay": "Euglycaemic glucose clamp", "details": "single s.c. 0.2 U/kg", "method_in_brief": "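Single 0.2 U/kg s.c. dose into the lower abdominal wall in randomised two-visit crossover (3–12 day washout), elderly (≥65 y) and younger (18–35 y) T1DM subjects, morning after overnight fast. Euglycaemic clamp, BG target 5.5 mmol/L, up to 12 h. GIR logged every minute. Partial and total AUCGIR taken from raw profiles. Least square means; age-group ratios with 95% CI.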"}, "[3]": {"assay": "Free serum insulin aspart pharmacokinetics after single subcutaneous dosing", "details": "single s.c. 0.2 U/kg", "method_in_brief": "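Same crossover dosing (0.2 U/kg s.c., fasted). Blood sampled before dosing, every 2 min to 20 min, every 5 min to 80 min, every 10 min to 2 h, every 15 min to 3 h, then 3.5–12 h. Free (PEG-precipitated) serum insulin aspart measured by validated specific ELISA, LLOQ 10 pmol/L. Pre-LLOQ concentrations imputed by compartmental modelling for initial AUC portion.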"}, "[4]": {"details": "elderly and younger adults with T1DM, single s.c. 0.2 U/kg"}, "[5]": {"details": "elderly (≥65 years) T1DM, least square mean, n = 30"}}}
{"substance": "insulin aspart", "values": [{"measurement": "Injection-site reactions", "setting": "[1]; during the trial", "result": "no injection-site reactions"}, {"measurement": "Adverse events of moderate intensity", "setting": "[1]; [4]", "result": "eight"}, {"measurement": "Serious adverse events", "setting": "[1]; [4]", "result": "no serious adverse events"}, {"measurement": "Tolerability", "setting": "[1]; [4]", "result": "well-tolerated"}, {"measurement": "Confirmed hypoglycaemic episodes", "setting": "[1]; severe (ADA) or plasma glucose <3.1 mmol/L, during the trial", "result": "No confirmed hypoglycaemic episodes"}, {"measurement": "GIRmax, ratio of elderly/younger adults [95% CI]", "setting": "[2]; age group ratio, T1DM", "result": "0.78 [0.60–1.01]"}, {"measurement": "AUCGIR,0-t, ratio of elderly/younger adults [95% CI]", "setting": "[2]; age group ratio, T1DM, primary endpoint for faster aspart", "result": "0.85 [0.67–1.07]"}, {"measurement": "AUCGIR,0-t (total glucose-lowering effect)", "setting": "[2]; elderly T1DM, clamp up to 12 h, least square mean, n = 22", "result": 1012.5, "unit": "mg/kg"}, {"measurement": "AUCIAsp,0-t, ratio of elderly/younger adults [95% CI]", "setting": "[3]; age group ratio, T1DM", "result": "1.32 [1.09–1.59]"}, {"measurement": "C max, ratio of elderly/younger adults [95% CI]", "setting": "[3]; age group ratio, T1DM", "result": "1.20 [0.96–1.50]"}, {"measurement": "t Early 50% Cmax", "setting": "[3]; [5]", "result": 28.0, "unit": "min"}, {"measurement": "t max", "setting": "[3]; [5]", "result": 1.07, "unit": "h"}, {"measurement": "C max (maximum insulin aspart concentration)", "setting": "[3]; elderly T1DM, least square mean, n = 30", "result": 0.3676, "unit": "nM"}]}
